From ChEMBL document CHEMBL3352586, “Pyridyl benzamides as a novel class of potent inhibitors for the kinetoplastid Trypanosoma brucei” (J Med Chem, 2014)
In brackets after ≈: the same amount, converted by molar mass.

Key:
[1] = test system: Leishmania donovani; test: Antimicrobial activity against amastigote form of Leishmania donovani MHOM/ET/67/L82 after 70 hrs by alamar blue assay; format: functional, organism-based; conditions: MHOM/ET/67/L82, 70 h
Outline: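 Leishmania donovani MHOM-ET-67/L82 axenic amastigotes, with miltefosine as reference drug.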

[2] = Selectivity index, ratio of IC50 for HEK293 cells to IC50 for Trypanosoma brucei brucei 427; format: toxicity, cell-based; conditions: human, read-out: Ratio IC50
[3] = test system: Trypanosoma cruzi; test: Antimicrobial activity against amastigote form of Trypanosoma cruzi Tulahuen C2C4 infected in rat L6 cells after 96 hrs by microscopic analysis; conditions: Tulahuen C2C4, L6, 96 h
[4] = test system: Trypanosoma brucei brucei; test: Antimicrobial activity against bloodstream form of Trypanosoma brucei brucei 427 after 48 hrs by alamar blue assay; format: functional, organism-based; conditions: Trypanosoma brucei, 427, 48 h
[5] = test system: Trypanosoma brucei rhodesiense; test: Antimicrobial activity against bloodstream form of Trypanosoma brucei rhodesiense STIB 900 after 70 hrs by alamar blue assay; format: functional, organism-based; conditions: STIB 900, 70 h
Outline: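 Trypanosoma brucei rhodesiense STIB 900 bloodstream-form trypomastigotes, with melarsoprol as reference drug.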

[6] = test system: L6; test: Cytotoxicity against rat L6 cells after 70 hrs by alamar blue assay; format: cell-based; conditions: L6, 70 h
Outline: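 Cytotoxicity on the rat skeletal myoblast L-6 strain, with podophyllotoxin as reference drug.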

[7] = test system: Plasmodium falciparum; test: Antimicrobial activity against erythrocytic stage of Plasmodium falciparum NF54 infected in human washed RBC assessed as [3H]-hypoxanthine incorporation incubated for 48 hrs prior to [3H]-hypoxanthine addition measured after 24 hrs by liquid scintillation counting analysis; format: functional, organism-based
[8] = test system: Trypanosoma brucei brucei; test: Antimicrobial activity against bloodstream form of Trypanosoma brucei brucei 427 at 10 uM after 48 hrs by alamar blue assay; format: functional; conditions: Trypanosoma brucei, 427, 48 h
[9] = Plasma protein binding in human […] by chromatographic method; format: ADME, cell-free; conditions: read-out: PPB (converted)
Outline: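 Human plasma protein binding was estimated by a chromatographic method.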

[10] = Kinetic solubility of the compound at 10 mg/ml at pH 2 by nephelometry; format: physicochemical; conditions: buffer, read-out: Kinetic_solubility
Outline: (§1)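 Kinetic solubility was read by nephelometry at pH 2 and pH 6.5 and reported as μg/mL ranges.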

[11] = Partition coefficient, log D of the compound at pH 7.4 by HPLC method; format: physicochemical; conditions: octanol/water
Outline: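 Distribution coefficient at pH 7.4 was measured chromatographically.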

[12] = Kinetic solubility of the compound at 10 mg/ml at pH 6.5 by nephelometry; format: physicochemical; conditions: buffer, read-out: Kinetic_solubility; outline: as §1
[13] = test system: Liver microsome; test: Intrinsic clearance in human liver microsomes at 1 uM after 60 mins by LC-MS analysis; format: ADME; conditions: 1 h
Outline: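 In vitro intrinsic clearance was measured in human liver microsomes and expressed per mg protein. A hepatic extraction ratio (E_H) was predicted from the in vitro data.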

SMILES: Cc1ccccc1C(=O)Nc1ccccn1
- IC50 [1]: 48 µM
- selectivity ratio [2]: 27.5
- IC50 [3]: 152 µM
- IC50 [4]: 3.03 µM
- IC50 [5]: 2.1 µM
- IC50 [6]: 156 µM
- IC50 [7]: 36 µM
- inhibition at 10 µM [8]: 80%

SMILES: Cc1ccccc1C(=O)Nc1ccc(C#CCC(C)C)cn1
- inhibition at 10 µM [8]: 12%

SMILES: CCC/C=C/c1ccc(NC(=O)c2ccccc2C)nc1
- inhibition at 10 µM [8]: 19%

SMILES: Cc1ccccc1C(=O)Nc1ccc(-c2ccccc2)cn1
- inhibition at 10 µM [8]: 11%

SMILES: Cc1ccccc1C(=O)Nc1cccc(OCC(C)C)n1
- inhibition at 10 µM [8]: < 10%

SMILES: CCCCN(C(=O)c1ccccc1C)c1ccccn1
- inhibition at 10 µM [8]: 11%

SMILES: CCCCCN(C(=O)c1ccccc1C)c1ccccn1
- inhibition at 10 µM [8]: 17%

SMILES: O=C(Nc1ccccn1)c1ccccc1I
- inhibition at 10 µM [8]: 38%

SMILES: Cc1ccccc1C(=O)Nc1ncccn1
- fraction unbound [9]: 0.024
- solubility kinetic [10]: 6.3 µg/mL (≈ 29.5 µM)
- logD [11]: 3.9
- inhibition at 10 µM [8]: < 10%
- solubility kinetic [12]: 6.3 µg/mL (≈ 29.5 µM)

SMILES: Cc1ccccc1C(=O)Nc1cc(C#N)ccn1
- fraction unbound [9]: 0.359
- IC50 [4]: 2.3 µM
- solubility kinetic [10]: 50 µg/mL (≈ 211 µM)
- logD [11]: 2.8
- CLint [13]: 82 µL/min/mg
- solubility kinetic [12]: 25 µg/mL (≈ 105 µM)

SMILES: Cc1ccnc(NC(=O)c2ccccc2C)c1
- IC50 [1]: > 133 µM
- selectivity ratio [2]: > 37
- fraction unbound [9]: 0.299
- IC50 [3]: 173 µM
- IC50 [4]: 2.1 µM
- IC50 [5]: 0.36 µM
- IC50 [6]: 146 µM
- solubility kinetic [10]: > 100 µg/mL
- IC50 [7]: 124 µM
- logD [11]: 2.8
- CLint [13]: 129 µL/min/mg
- solubility kinetic [12]: 25 µg/mL (≈ 110 µM)

SMILES: Cc1ccccc1C(=O)Nc1cc(Cl)ccn1
- IC50 [1]: 168 µM
- selectivity ratio [2]: > 38
- fraction unbound [9]: 0.134
- IC50 [3]: 168 µM
- IC50 [4]: 2.1 µM
- IC50 [5]: 0.61 µM
- IC50 [6]: 224 µM
- solubility kinetic [10]: 25 µg/mL (≈ 101 µM)
- IC50 [7]: 88 µM
- logD [11]: 3.4
- CLint [13]: 128 µL/min/mg
- solubility kinetic [12]: 12.5 µg/mL (≈ 50.7 µM)

SMILES: Cc1ccccc1C(=O)Nc1cc(Br)ccn1
- selectivity ratio [2]: > 41
- IC50 [4]: 1.8 µM

SMILES: Cc1ccccc1C(=O)Nc1cc(F)ccn1
- selectivity ratio [2]: 168
- IC50 [4]: 0.51 µM

SMILES: Cc1ccccc1C(=O)Nc1cc(C#Cc2ccccc2)ccn1
- IC50 [1]: > 96 µM
- selectivity ratio [2]: > 51
- fraction unbound [9]: 0.017
- IC50 [3]: 71 µM
- IC50 [4]: 1.7 µM
- IC50 [5]: 0.061 µM
- IC50 [6]: 198 µM
- solubility kinetic [10]: 1.6 µg/mL (≈ 5.12 µM)
- IC50 [7]: 9.7 µM
- logD [11]: 4.7
- CLint [13]: 27 µL/min/mg
- solubility kinetic [12]: < 1.6 µg/mL

SMILES: Cc1ccccc1C(=O)Nc1cc(C#CCC(C)C)ccn1
- selectivity ratio [2]: > 53
- IC50 [4]: 1.1 µM

SMILES: Cc1ccccc1C(=O)Nc1cc(-c2ccccc2)ccn1
- IC50 [1]: > 124 µM
- selectivity ratio [2]: 31
- IC50 [3]: 66 µM
- IC50 [4]: 2 µM
- IC50 [5]: 0.97 µM
- IC50 [6]: 70 µM
- IC50 [7]: 91 µM

SMILES: COc1ccc(NC(=O)c2ccccc2C)nc1
- selectivity ratio [2]: > 22
- fraction unbound [9]: 0.399
- IC50 [4]: 3.8 µM
- solubility kinetic [10]: > 100 µg/mL
- logD [11]: 2.5
- CLint [13]: 23 µL/min/mg
- solubility kinetic [12]: 12.5 µg/mL (≈ 51.6 µM)

SMILES: Cc1ccccc1C(=O)Nc1ccc(C#N)cn1
- fraction unbound [9]: 0.025
- solubility kinetic [10]: 6.3 µg/mL (≈ 26.6 µM)
- logD [11]: 3.9
- inhibition at 10 µM [8]: < 10%
- solubility kinetic [12]: 6.3 µg/mL (≈ 26.6 µM)

SMILES: Cc1ccccc1C(=O)Nc1cccc(F)n1
- fraction unbound [9]: 0.33
- solubility kinetic [10]: > 100 µg/mL
- logD [11]: 3
- CLint [13]: 191 µL/min/mg
- inhibition at 10 µM [8]: < 10%
- solubility kinetic [12]: > 100 µg/mL

SMILES: CCC/C=C/c1cccc(NC(=O)c2ccccc2C)n1
- selectivity ratio [2]: > 3
- IC50 [4]: 6 µM

SMILES: Cc1ccccc1C(=O)Nc1cccc(N)n1
- selectivity ratio [2]: > 19
- IC50 [4]: 4.6 µM

SMILES: CCc1ccccc1C(=O)Nc1ccccn1
- selectivity ratio [2]: 30
- IC50 [4]: 2.74 µM

SMILES: Cc1c(F)cccc1C(=O)Nc1ccccn1
- IC50 [1]: > 131 µM
- selectivity ratio [2]: 94
- fraction unbound [9]: 0.321
- IC50 [3]: 198 µM
- IC50 [4]: 0.89 µM
- IC50 [5]: 0.61 µM
- IC50 [6]: 310 µM
- solubility kinetic [10]: 50 µg/mL (≈ 217 µM)
- IC50 [7]: 103 µM
- logD [11]: 2.6
- CLint [13]: 58 µL/min/mg
- solubility kinetic [12]: 25 µg/mL (≈ 109 µM)

SMILES: O=C(Nc1ccccn1)c1cccc(F)c1
- selectivity ratio [2]: 11
- IC50 [4]: 7.33 µM

SMILES: Cc1c(Cl)cccc1C(=O)Nc1ccccn1
- selectivity ratio [2]: 132
- IC50 [4]: 0.63 µM

SMILES: Cc1c(Br)cccc1C(=O)Nc1ccccn1
- selectivity ratio [2]: 15
- IC50 [4]: 5.7 µM

SMILES: Cc1cccc(C(=O)Nc2ccccn2)c1C
- selectivity ratio [2]: 24
- IC50 [4]: 3.5 µM

SMILES: COc1cccc(C(=O)Nc2ccccn2)c1C
- inhibition at 10 µM [8]: 10%

SMILES: Cc1ncccc1C(=O)Nc1ccccn1
- inhibition at 10 µM [8]: 21%

SMILES: Cc1cc(F)ccc1C(=O)Nc1ccccn1
- selectivity ratio [2]: 44
- IC50 [4]: 1.9 µM

SMILES: Cc1cc(Cl)ccc1C(=O)Nc1ccccn1
- selectivity ratio [2]: 76
- IC50 [4]: 1.1 µM

SMILES: COc1ccc(C(=O)Nc2ccccn2)c(C)c1
- inhibition at 10 µM [8]: < 10%

SMILES: Cc1ccc(C(=O)Nc2ccccn2)c(C)c1
- IC50 [1]: > 133 µM
- selectivity ratio [2]: 85
- IC50 [3]: 187 µM
- IC50 [4]: 0.98 µM
- IC50 [5]: 0.24 µM
- IC50 [6]: 283 µM
- IC50 [7]: 93 µM

SMILES: Cc1ccnc(NC(=O)c2cccc(F)c2C)c1
- selectivity ratio [2]: 100
- fraction unbound [9]: 0.276
- IC50 [4]: 0.83 µM
- solubility kinetic [10]: > 100 µg/mL
- logD [11]: 3.5
- CLint [13]: 237 µL/min/mg
- solubility kinetic [12]: 25 µg/mL (≈ 102 µM)

SMILES: Cc1ccnc(NC(=O)c2ccc(F)c(F)c2C)c1
- IC50 [1]: > 113 µM
- selectivity ratio [2]: 93
- IC50 [3]: 147 µM
- IC50 [4]: 0.9 µM
- IC50 [5]: 0.64 µM
- IC50 [6]: 223 µM
- IC50 [7]: 72 µM

SMILES: Cc1c(C(=O)Nc2cc(Cl)ccn2)ccc(F)c1F
- selectivity ratio [2]: 160
- IC50 [4]: 0.53 µM

SMILES: Cc1c(F)cccc1C(=O)Nc1cc(F)ccn1
- selectivity ratio [2]: 851
- IC50 [4]: 0.1 µM

SMILES: Cc1c(C(=O)Nc2cc(F)ccn2)ccc(F)c1F
- selectivity ratio [2]: 450
- IC50 [4]: 0.19 µM

SMILES: COc1ccc(NC(=O)c2cccc(F)c2C)nc1
- selectivity ratio [2]: 4
- IC50 [4]: 2.3 µM

SMILES: COc1ccc(NC(=O)c2ccc(F)cc2C)nc1
- selectivity ratio [2]: 32
- IC50 [4]: 2.6 µM

SMILES: O=C(Nc1ccccn1)c1ccccc1
- selectivity ratio [2]: 9.2
- IC50 [4]: 9.07 µM

SMILES: CCN(CC)CCCC(C)Nc1ccnc2cc(Cl)ccc12 (stereo not given) [CHLOROQUINE]
- EC50 [7]: 0.11 µg/mL (≈ 0.344 µM)
